Reference: ChEMBL document CHEMBL1135128, “Structure-Activity studies for a novel series of tricyclic dihydropyrimidines as K(ATP) channel openers (KCOs)” (Bioorg Med Chem Lett, 2002)

What was measured:
[1] = target: Sulfonylurea receptors; K-ATP channels; experiment: Potassium channel opening activity determined in cultured guinea pig urinary bladder cells; assay type: functional, cell-based, Cavia porcellus
Summary of the method: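 Membrane potential change read as DiBAC dye fluorescence in a 96-well cell-based kinetic FLIPR assay. Fluorescence changes were compared with the response to the KCO P1075, and each compound's maximal response was expressed as % of the P1075 response.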

[2] = PEC50 for functional potassium channel opening activity in isolated bladder strips

`N#Cc1cccc(C2C3=C(CCCC3=O)NC3=C2C(=O)CCC3)c1` gave an EC50 [1] of 3800 nM.
`OC1=C2C(=Nc3c(-c4ccco4)cnn3C2c2ccc(Cl)c(Cl)c2)CCC1` (configuration not stated) gave an EC50 [1] of 12000 nM.
`OC1=C2C(=Nc3ccnn3C2c2ccc(F)c(C(F)(F)F)c2)CCC1` (configuration not stated) showed an EC50 [1] of 290 nM.
`OC1=C2C(=Nc3ccnn3C2c2ccc(Cl)c(C(F)(F)F)c2)CCC1` (configuration not stated) gave an EC50 [1] of 187 nM.
`OC1=C2C(=Nc3ccnn3C2c2cccc(Cl)c2)CCC1` (configuration not stated) gave an EC50 [1] of 1100 nM.
Compound `Cc1cccc(C2C3=C(O)CCCC3=Nc3ccnn32)c1` (configuration not stated) has an EC50 [1] of over 10000 nM.
With `OC1=C2C(=Nc3ccnn3C2c2ccc(F)cc2)CCC1` (configuration not stated) the EC50 [1] was 7800 nM.
Work on `OC1=C2C(=Nc3nnnn3C2c2ccc(F)c(Br)c2)CCC1` (configuration not stated) yielded an EC50 [1] of over 10000 nM.
`OC1=C2C(=Nc3n[nH]cc3C2c2ccc(F)c(Br)c2)CCC1` (configuration not stated) gave an EC50 [1] of over 10000 nM.
`OC1=C2C(=Nc3ncnn3C2c2ccc(F)c(Br)c2)CCC1` (configuration not stated) gave an EC50 [1] of over 10000 nM.
With `OC1=C2C(=Nc3c(-c4cccc(F)c4)cnn3C2c2ccc(Cl)c(Cl)c2)CCC1` (configuration not stated) the EC50 [1] was 3200 nM.
With `OC1=C2C(=Nc3ccnn3C2c2ccc(Br)c(F)c2)CCC1` (configuration not stated) the EC50 [1] was 30 nM.
`O=[N+]([O-])c1cc(C2C3=C(O)CCCC3=Nc3ccnn32)ccc1Cl` (configuration not stated) gave an EC50 [1] of 310 nM.
With `CC1(C)CC(=O)C2C(C1)Nc1ccnn1C2c1ccc(F)c(Br)c1` (configuration not stated) the EC50 [1] was 9700 nM.
For `CC(C)(C)c1cc2n(n1)C(c1ccc(F)c(Br)c1)C1=C(O)CCCC1=N2` (configuration not stated), the EC50 [1] was 12000 nM.
For `O=C1CSCC2Nc3ccnn3C(c3ccc(F)c(Br)c3)C12` (configuration not stated), the EC50 [1] was 40 nM.
Work on `OC1=C2C(=Nc3ccnn3C2c2ccc(F)c(Br)c2)CCC1` (configuration not stated) yielded an EC50 [1] of 30 nM and an EC50 [2] of 339 nM.
With `CC1(C)CCC2Nc3ccnn3C(c3ccc(F)c(Br)c3)C2C1=O` (configuration not stated) the EC50 [1] was 35 nM and the EC50 [2] was 1000 nM.
For `O=S1(=O)CCCC2Nc3ccnn3C(c3ccc(F)c(Br)c3)C21` (configuration not stated), the EC50 [1] was 910 nM.
`OC1=C2C(=Nc3ccnn3C2c2cccc(OC(F)(F)F)c2)CCC1` (configuration not stated) gave an EC50 [1] of 1700 nM.
Compound `OC1=C2C(=Nc3ccnn3C2c2ccc(F)c(Cl)c2)CCC1` (configuration not stated) has an EC50 [1] of 256 nM.
In the case of `N#Cc1cccc(C2C3=C(O)CCCC3=Nc3ccnn32)c1` (configuration not stated), the EC50 [1] is reported as 2860 nM.
In the case of `OC1=C2C(=Nc3c(Br)cnn3C2c2ccc(F)c(Br)c2)CCC1` (configuration not stated), the EC50 [1] is reported as 394 nM.
In the case of `OC1=C2C(=Nc3ccnn3C2c2cccc(Br)c2)CCC1` (configuration not stated), the EC50 [1] is reported as 550 nM.
`OC1=C2C(=Nc3ccnn3C2c2ccc(Cl)c(Cl)c2)CCC1` (configuration not stated) showed an EC50 [1] of 130 nM.
